Source: ChEMBL document CHEMBL1148673, “Peptidomimetic C5a receptor antagonists with hydrophobic substitutions at the C-terminus: increased receptor specificity and in vivo activity” (Bioorg Med Chem Lett, 2006)
Residues, ends and D or L forms follow the SMILES beside them.

How the values were obtained:
[1] = target: T1, C5a anaphylatoxin chemotactic receptor 1 (Homo sapiens, UniProt P21730); test: Antagonist activity at human C5aR in CD88 transfected RBL cells assessed as inhibition of C5a-induced glucosaminidase release; type: functional, cell-based
T1 sequence (P21730 whole entry): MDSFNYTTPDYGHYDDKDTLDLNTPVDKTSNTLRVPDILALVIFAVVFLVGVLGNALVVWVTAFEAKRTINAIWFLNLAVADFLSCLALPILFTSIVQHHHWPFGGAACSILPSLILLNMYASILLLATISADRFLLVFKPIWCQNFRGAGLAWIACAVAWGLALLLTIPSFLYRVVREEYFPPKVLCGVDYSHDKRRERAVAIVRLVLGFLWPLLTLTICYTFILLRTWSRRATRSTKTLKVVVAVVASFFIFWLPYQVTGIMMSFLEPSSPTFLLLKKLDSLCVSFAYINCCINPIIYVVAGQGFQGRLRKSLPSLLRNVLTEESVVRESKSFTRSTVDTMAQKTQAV
In short: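 Functional antagonism read as inhibition of glucosaminidase release stimulated by C5a from RBL cells transfected with CD88 (RBL+); IC50 in µM.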

[2] = Stability in human liver microsome after 1 hr; type: ADME; conditions: liver microsomes, read-out: Stability
In short: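 Compound incubated with human liver microsomes, 1 h at 37 °C; read-out is % of parent remaining.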

Structure (SMILES)	IC50 [1]	remaining at 1 h [2]
CC(=O)N[C@@H](Cc1ccccc1)C(=O)N[C@H]1CCCNC(=O)[C@H](CCCNC(N)=O)NC(=O)[C@H](Cc2c[nH]c3ccccc23)NC(=O)[C@@H](CC2CCCCC2)NC(=O)[C@@H]2CCCN2C1=O	0.49 µM	–
CC(=O)N[C@@H](Cc1ccccc1)C(=O)N[C@@H](CCCN)C(=O)N1CCC[C@H]1C(=O)N[C@H](CCC(C)C)C(=O)N[C@@H](Cc1cccc(Cl)c1)C(=O)N[C@@H](Cc1ccccc1)C(N)=O	0.06 µM	62%
CCCC[C@@H]1NC(=O)[C@H](Cc2c[nH]c3ccccc23)NC(=O)[C@@H](CC2CCCCC2)NC(=O)[C@@H]2CCCN2C(=O)[C@@H](NC(=O)[C@H](Cc2ccccc2)NC(C)=O)CCCNC1=O (HELM PEPTIDE1{[ac].F.[Orn].P.[O=C([C@@H](CC1CCCCC1)N[*:1])[*:2]].W.[Nle]}$PEPTIDE1,PEPTIDE1,3:R3-7:R2$$$V2.0)	0.025 µM	–
CC(=O)N[C@@H](Cc1ccccc1)C(=O)N[C@H]1CCCNC(=O)[C@H](C2CCCCC2)NC(=O)[C@H](Cc2c[nH]c3ccccc23)NC(=O)[C@@H](CC2CCCCC2)NC(=O)[C@@H]2CCCN2C1=O (HELM PEPTIDE1{[ac].F.[Orn].P.[O=C([C@@H](CC1CCCCC1)N[*:1])[*:2]].W.[O=C([C@@H](N[*:1])C1CCCCC1)[*:2]]}$PEPTIDE1,PEPTIDE1,3:R3-7:R2$$$V2.0)	0.038 µM	–
CC(=O)N[C@@H](Cc1ccccc1)C(=O)N[C@@H](CCCN)C(=O)N1CCC[C@H]1C(=O)N[C@H](CC1CCCCC1)C(=O)N[C@@H](Cc1c[nH]c2ccccc12)C(=O)N[C@@H](Cc1ccccc1)C(N)=O (HELM PEPTIDE1{[ac].F.[Orn].P.[O=C([C@@H](CC1CCCCC1)N[*:1])[*:2]].W.F.[am]}$$$$V2.0)	0.031 µM	34%
CCC[C@@H]1NC(=O)[C@H](Cc2c[nH]c3ccccc23)NC(=O)[C@@H](CC2CCCCC2)NC(=O)[C@@H]2CCCN2C(=O)[C@@H](NC(=O)[C@H](Cc2ccccc2)NC(C)=O)CCCNC1=O (HELM PEPTIDE1{[ac].F.[Orn].P.[O=C([C@@H](CC1CCCCC1)N[*:1])[*:2]].W.[Nva]}$PEPTIDE1,PEPTIDE1,3:R3-7:R2$$$V2.0)	0.018 µM	–
CC[C@H](C)[C@@H]1NC(=O)[C@H](Cc2c[nH]c3ccccc23)NC(=O)[C@@H](CC2CCCCC2)NC(=O)[C@@H]2CCCN2C(=O)[C@@H](NC(=O)[C@H](Cc2ccccc2)NC(C)=O)CCCNC1=O	0.05 µM	–
CCCCCCCC[C@@H]1NC(=O)[C@H](Cc2c[nH]c3ccccc23)NC(=O)[C@@H](CC2CCCCC2)NC(=O)[C@@H]2CCCN2C(=O)[C@@H](NC(=O)[C@H](Cc2ccccc2)NC(C)=O)CCCNC1=O	0.3 µM	–
CC(=O)N[C@@H](Cc1ccccc1)C(=O)N[C@H]1CCCNC(=O)[C@H](CCCN)NC(=O)[C@H](Cc2c[nH]c3ccccc23)NC(=O)[C@@H](CC2CCCCC2)NC(=O)[C@@H]2CCCN2C1=O	0.018 µM	–
CC(=O)N[C@@H](Cc1ccccc1)C(=O)N[C@H]1CCCNC(=O)[C@H](CCC(C)C)NC(=O)[C@H](Cc2c[nH]c3ccccc23)NC(=O)[C@@H](CC2CCCCC2)NC(=O)[C@@H]2CCCN2C1=O (HELM PEPTIDE1{[ac].F.[Orn].P.[O=C([C@@H](CC1CCCCC1)N[*:1])[*:2]].W.[CC(C)CC[C@H](N[*:1])C(=O)[*:2]]}$PEPTIDE1,PEPTIDE1,3:R3-7:R2$$$V2.0)	0.057 µM	–
CC(=O)N[C@@H](Cc1ccccc1)C(=O)N[C@H]1CCCNC(=O)[C@H](CC2CCCCC2)NC(=O)[C@H](Cc2c[nH]c3ccccc23)NC(=O)[C@@H](CC2CCCCC2)NC(=O)[C@@H]2CCCN2C1=O (HELM PEPTIDE1{[ac].F.[Orn].P.[O=C([C@@H](CC1CCCCC1)N[*:1])[*:2]].W.[Cha]}$PEPTIDE1,PEPTIDE1,3:R3-7:R2$$$V2.0)	0.045 µM	–
CC(=O)N[C@@H](Cc1ccccc1)C(=O)N[C@H]1CCCNC(=O)[C@H](Cc2cccs2)NC(=O)[C@H](Cc2c[nH]c3ccccc23)NC(=O)[C@@H](CC2CCCCC2)NC(=O)[C@@H]2CCCN2C1=O (HELM PEPTIDE1{[ac].F.[Orn].P.[O=C([C@@H](CC1CCCCC1)N[*:1])[*:2]].W.[O=C([C@H](Cc1cccs1)N[*:1])[*:2]]}$PEPTIDE1,PEPTIDE1,3:R3-7:R2$$$V2.0)	0.022 µM	–
CC(=O)N[C@@H](Cc1ccccc1)C(=O)N[C@@H](CCCN)C(=O)N1CCC[C@H]1C(=O)N[C@H](CCC(C)C)C(=O)N[C@@H](Cc1ccc(F)cc1)C(=O)N[C@@H](Cc1ccccc1)C(N)=O	0.071 µM	65%
CC(=O)N[C@@H](Cc1ccccc1)C(=O)N[C@H]1CCCNC(=O)[C@H](CCCNC(=N)N)NC(=O)[C@H](Cc2c[nH]c3ccccc23)NC(=O)[C@@H](C)NC(=O)[C@@H]2CCCN2C1=O	55 µM	–
CC(=O)N[C@@H](Cc1ccccc1)C(=O)N[C@H]1CCCNC(=O)[C@H](CCCCNC(=N)N)NC(=O)[C@H](Cc2c[nH]c3ccccc23)NC(=O)[C@@H](CC2CCCCC2)NC(=O)[C@@H]2CCCN2C1=O	0.36 µM	–
CC(=O)N[C@@H](Cc1ccccc1)C(=O)N[C@H]1CCCNC(=O)[C@H](Cc2ccccc2)NC(=O)[C@H](Cc2c[nH]c3ccccc23)NC(=O)[C@@H](CC2CCCCC2)NC(=O)[C@@H]2CCCN2C1=O (HELM PEPTIDE1{[ac].F.[Orn].P.[O=C([C@@H](CC1CCCCC1)N[*:1])[*:2]].W.F}$PEPTIDE1,PEPTIDE1,3:R3-7:R2$$$V2.0)	0.026 µM	–
CCCC[C@H](NC(=O)[C@H](Cc1c[nH]c2ccccc12)NC(=O)[C@@H](CC1CCCCC1)NC(=O)[C@@H]1CCCN1C(=O)[C@H](CCCN)NC(=O)[C@H](Cc1ccccc1)NC(C)=O)C(N)=O	0.463 µM	–
CC(=O)N[C@@H](Cc1ccccc1)C(=O)N[C@@H](CCCN)C(=O)N1CCC[C@H]1C(=O)N[C@H](CCC(C)C)C(=O)N[C@@H](Cc1csc2ccccc12)C(=O)N[C@@H](Cc1ccccc1)C(N)=O	0.027 µM	1%
CC(=O)N[C@@H](Cc1ccccc1)C(=O)N[C@H]1CCCNC(=O)[C@H](CCC2CCCCC2)NC(=O)[C@H](Cc2c[nH]c3ccccc23)NC(=O)[C@@H](CC2CCCCC2)NC(=O)[C@@H]2CCCN2C1=O	0.146 µM	–
CC(=O)N[C@@H](Cc1ccccc1)C(=O)N[C@H]1CCCNC(=O)[C@H](C)NC(=O)[C@H](Cc2c[nH]c3ccccc23)NC(=O)[C@@H](CC2CCCCC2)NC(=O)[C@@H]2CCCN2C1=O (HELM PEPTIDE1{[ac].F.[Orn].P.[O=C([C@@H](CC1CCCCC1)N[*:1])[*:2]].W.A}$PEPTIDE1,PEPTIDE1,3:R3-7:R2$$$V2.0)	6.9 µM	–
CC(=O)N[C@@H](Cc1ccccc1)C(=O)N[C@H]1CCCNC(=O)[C@H](Cc2cccc3ccccc23)NC(=O)[C@H](Cc2c[nH]c3ccccc23)NC(=O)[C@@H](CC2CCCCC2)NC(=O)[C@@H]2CCCN2C1=O (HELM PEPTIDE1{[ac].F.[Orn].P.[O=C([C@@H](CC1CCCCC1)N[*:1])[*:2]].W.[O=C([C@H](Cc1cccc2ccccc12)N[*:1])[*:2]]}$PEPTIDE1,PEPTIDE1,3:R3-7:R2$$$V2.0)	0.051 µM	–
CC(=O)N[C@@H](Cc1ccccc1)C(=O)N[C@H]1CCCNC(=O)[C@H](CCCN=C(N)N)NC(=O)[C@H](C)NC(=O)[C@@H](CC2CCCCC2)NC(=O)[C@@H]2CCCN2C1=O (HELM PEPTIDE1{[ac].F.[Orn].P.[O=C([C@@H](CC1CCCCC1)N[*:1])[*:2]].A.R}$PEPTIDE1,PEPTIDE1,3:R3-7:R2$$$V2.0)	100 µM	–
CC(=O)N[C@@H](Cc1ccccc1)C(=O)N[C@@H](CCCN)C(=O)N1CCC[C@H]1C(=O)N[C@H](CC1CCCCC1)C(=O)N[C@@H](Cc1c[nH]c2ccccc12)C(=O)N[C@@H](CCCN=C(N)N)C(=O)O	0.535 µM	–
CC(=O)N[C@@H](Cc1ccccc1)C(=O)N[C@H]1CCCNC(=O)[C@H](CCC/N=C(/N)N[N+](=O)[O-])NC(=O)[C@H](Cc2c[nH]c3ccccc23)NC(=O)[C@@H](CC2CCCCC2)NC(=O)[C@@H]2CCCN2C1=O	0.57 µM	–
CC(=O)N[C@@H](Cc1ccccc1)C(=O)N[C@H]1CCCNC(=O)[C@H](CC(C)C)NC(=O)[C@H](Cc2c[nH]c3ccccc23)NC(=O)[C@@H](CC2CCCCC2)NC(=O)[C@@H]2CCCN2C1=O (HELM PEPTIDE1{[ac].F.[Orn].P.[O=C([C@@H](CC1CCCCC1)N[*:1])[*:2]].W.L}$PEPTIDE1,PEPTIDE1,3:R3-7:R2$$$V2.0)	0.054 µM	–
CC(=O)N[C@@H](Cc1ccccc1)C(=O)N[C@H]1CCCNC(=O)[C@H](Cc2ccc3ccccc3c2)NC(=O)[C@H](Cc2c[nH]c3ccccc23)NC(=O)[C@@H](CC2CCCCC2)NC(=O)[C@@H]2CCCN2C1=O (HELM PEPTIDE1{[ac].F.[Orn].P.[O=C([C@@H](CC1CCCCC1)N[*:1])[*:2]].W.[O=C([C@H](Cc1ccc2ccccc2c1)N[*:1])[*:2]]}$PEPTIDE1,PEPTIDE1,3:R3-7:R2$$$V2.0)	0.076 µM	–
CCCC[C@H]1NC(=O)[C@H](Cc2c[nH]c3ccccc23)NC(=O)[C@@H](CC2CCCCC2)NC(=O)[C@@H]2CCCN2C(=O)[C@@H](NC(=O)[C@H](Cc2ccccc2)NC(C)=O)CCCNC1=O (HELM PEPTIDE1{[ac].F.[Orn].P.[O=C([C@@H](CC1CCCCC1)N[*:1])[*:2]].W.[CCCC[C@@H](N[*:1])C(=O)[*:2]]}$PEPTIDE1,PEPTIDE1,3:R3-7:R2$$$V2.0)	0.107 µM	–
CC(=O)N[C@@H](Cc1ccccc1)C(=O)N[C@H]1CCCNC(=O)[C@H](CCCNC(=N)N)NC(=O)[C@H](Cc2c[nH]c3ccccc23)NC(=O)[C@@H](CC2CCCCC2)NC(=O)[C@H](C)NC1=O	0.025 µM	–
CC(=O)N[C@@H](C)C(=O)N[C@H]1CCCNC(=O)[C@H](CCCN=C(N)N)NC(=O)[C@H](Cc2c[nH]c3ccccc23)NC(=O)[C@@H](CC2CCCCC2)NC(=O)[C@@H]2CCCN2C1=O (HELM PEPTIDE1{[ac].A.[Orn].P.[O=C([C@@H](CC1CCCCC1)N[*:1])[*:2]].W.R}$PEPTIDE1,PEPTIDE1,3:R3-7:R2$$$V2.0)	23 µM	–
